The target in data set [1] is T1, Guanylate cyclase soluble subunit alpha-1 (Rattus norvegicus) (UniProt P19686).
T1 sequence (whole entry): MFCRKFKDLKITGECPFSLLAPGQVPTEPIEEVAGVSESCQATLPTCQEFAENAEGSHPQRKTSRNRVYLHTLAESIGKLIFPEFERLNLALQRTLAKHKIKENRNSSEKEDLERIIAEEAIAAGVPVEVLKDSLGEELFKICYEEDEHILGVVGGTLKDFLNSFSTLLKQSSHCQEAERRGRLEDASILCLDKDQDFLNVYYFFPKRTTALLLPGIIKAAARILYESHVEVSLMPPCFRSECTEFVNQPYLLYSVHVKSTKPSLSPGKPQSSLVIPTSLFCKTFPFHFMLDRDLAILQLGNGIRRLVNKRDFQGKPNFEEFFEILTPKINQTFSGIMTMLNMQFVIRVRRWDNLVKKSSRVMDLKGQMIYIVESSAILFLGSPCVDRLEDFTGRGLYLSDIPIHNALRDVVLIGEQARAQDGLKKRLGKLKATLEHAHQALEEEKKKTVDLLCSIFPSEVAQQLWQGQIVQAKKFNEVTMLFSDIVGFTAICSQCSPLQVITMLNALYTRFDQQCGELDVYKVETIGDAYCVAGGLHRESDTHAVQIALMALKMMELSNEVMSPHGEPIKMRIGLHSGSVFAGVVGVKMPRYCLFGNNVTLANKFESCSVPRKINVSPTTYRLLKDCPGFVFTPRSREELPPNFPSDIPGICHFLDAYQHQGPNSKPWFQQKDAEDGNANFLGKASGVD
The data set can be described thus: Activation of recombinant rat sGC alpha1 subunit expressed in CHO cells assessed as induction of [32P-cGMP] formation using alpha-[32P-GTP] as substrate measured after 6 mins by luminescence assay. In kind it is cell-based. The settings on record: filed as activator.

Data set [2] can be described thus: Volume of distribution at steady state in iv dosed Beagle dog measured up to 24 hrs by LC-MS analysis. Format: ADME, organism-based, Canis lupus familiaris. As to conditions: in vivo, read-out: Vdss. Put shortly: (§1)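 Three animals per species and strain received an intravenous dose. Steady-state volume of distribution (L/kg) was derived from the blood concentration–time profile, alongside blood clearance and terminal half-life.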

Data set [3] is described as follows: Oral bioavailability in Beagle dog measured up to 24 hrs by LC-MS analysis. Format: ADME, organism-based, Canis lupus familiaris. The settings on record: in vivo.
A short description of data set [4]: Plasma clearance in iv dosed cynomolgus monkey measured up to 24 hrs by LC-MS analysis. Format: ADME, organism-based, Macaca fascicularis.
Data set [5] is described as follows: Half life in iv dosed Wistar rat measured up to 24 hrs by LC-MS analysis. In kind it is ADME, organism-based. The settings on record: in vivo.
Data set [6] is described as follows: Induction of CYP3A4 in human hepatocytes using phenacetin as substrate incubated for 60 mins by LC-MS/MS analysis. As to conditions: 1 h.
Data set [7] is described as follows: Volume of distribution at steady state in iv dosed Wistar rat measured up to 24 hrs by LC-MS analysis. In kind it is ADME, organism-based. As to conditions: in vivo, read-out: Vdss. The gist of the method: as §1
Data set [8] is described as follows: Half life in iv dosed cynomolgus monkey measured up to 24 hrs by LC-MS analysis. In kind it is ADME, organism-based, Macaca fascicularis. As to conditions: in vivo.
Data set [9] is described as follows: Half life in iv dosed Beagle dog measured up to 24 hrs by LC-MS analysis. In kind it is ADME, organism-based, Canis lupus familiaris. As to conditions: in vivo.
The nature of data set [10]: Activation of recombinant rat sGC expressed in CHO cells by luminescence assay. Format: cell-based. As to conditions: CHO. Put shortly:
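Stable CHO reporter cell line overexpressing rat sGC; cGMP formation read as luminescence. EC50 from concentration–response. MEC taken as lowest concentration giving at least threefold increase in basal luminescence.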

Data set [11] is described as follows: Plasma clearance in iv dosed Beagle dog measured up to 24 hrs by LC-MS analysis. Format: ADME, organism-based, Canis lupus familiaris.
A short description of data set [12]: Volume of distribution at steady state in iv dosed cynomolgus monkey measured up to 24 hrs by LC-MS analysis. Format: ADME, organism-based, Macaca fascicularis. As to conditions: in vivo, read-out: Vdss. Put shortly:
as §1

Data set [13] in a line: Oral bioavailability in Wistar rat measured up to 24 hrs by LC-MS analysis. In kind it is ADME, organism-based. The settings on record: in vivo.
Data set [14] concerns the target T2, Cytochrome P450 1A2 (Homo sapiens, UniProt P05177).
T2 sequence (P05177 whole entry): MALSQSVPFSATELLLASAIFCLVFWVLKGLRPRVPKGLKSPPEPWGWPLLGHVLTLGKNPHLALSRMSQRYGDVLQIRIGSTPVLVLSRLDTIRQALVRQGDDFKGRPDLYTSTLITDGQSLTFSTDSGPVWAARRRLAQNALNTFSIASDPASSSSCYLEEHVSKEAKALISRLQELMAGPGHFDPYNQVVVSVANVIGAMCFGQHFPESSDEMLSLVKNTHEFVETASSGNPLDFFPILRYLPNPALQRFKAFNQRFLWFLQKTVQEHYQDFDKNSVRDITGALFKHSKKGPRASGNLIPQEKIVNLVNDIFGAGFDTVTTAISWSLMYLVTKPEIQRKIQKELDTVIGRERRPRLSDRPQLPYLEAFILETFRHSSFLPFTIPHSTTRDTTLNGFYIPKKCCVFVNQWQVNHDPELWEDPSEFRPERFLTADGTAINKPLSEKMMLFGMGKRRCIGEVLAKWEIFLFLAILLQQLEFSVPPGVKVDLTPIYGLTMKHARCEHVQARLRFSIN
The data set can be described thus: Induction of CYP1A2 in human hepatocytes at > 123 ng/ml using phenacetin as substrate incubated for 60 mins by LC-MS/MS analysis. Format: ADME, cell-based, Hepatocyte. The settings on record: 1 h.

In data set [15] the target is T1, Guanylate cyclase soluble subunit alpha-1 (Rattus norvegicus). The data set can be described thus: Activation of recombinant rat sGC alpha1 subunit expressed in CHO cells assessed as induction of [32P-cGMP] formation by measuring efficacy using alpha-[32P-GTP] as substrate measured after 6 mins by luminescence assay relative to control. Format: cell-based. The settings on record: filed as activator.

Data set [16] is described as follows: Clearance in Wistar rat at 0.3 mg/kg, iv measured up to 24 hrs by LC-MS analysis. Format: ADME, organism-based. As to conditions: in vivo. The gist of the method: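 Rats dosed iv at 0.3 mg/kg; blood clearance determined.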
Data set [17] in a line: Oral bioavailability in cynomolgus monkey measured up to 24 hrs by LC-MS analysis. In kind it is ADME, organism-based, Macaca fascicularis. As to conditions: in vivo.
The next data set has as its target Cytochrome P450 3A4 (Homo sapiens, UniProt P08684). The data set can be described thus: Induction of CYP3A4 in human hepatocytes at > 10000 ng/ml using phenacetin as substrate incubated for 60 mins by LC-MS/MS analysis. In kind it is ADME, cell-based, Hepatocyte. As to conditions: 1 h.
Data set [18] deals with T2, Cytochrome P450 1A2. The data set can be described thus: Induction of CYP1A2 in human hepatocytes at > 10000 ng/ml using phenacetin as substrate incubated for 60 mins by LC-MS/MS analysis. Format: ADME, cell-based, Hepatocyte. The settings on record: 1 h.

As usually defined, the bioavailability is dose-corrected exposure relative to a reference, in per cent. In general, clearance refers to the rate of elimination divided by the concentration. As usually defined, the half-life is the time needed for the level to fall by half in the phase considered. One may read the EC50 as the concentration that produces a half-maximal response.

Chain of Cytochrome P450 3A4 (P08684 whole entry): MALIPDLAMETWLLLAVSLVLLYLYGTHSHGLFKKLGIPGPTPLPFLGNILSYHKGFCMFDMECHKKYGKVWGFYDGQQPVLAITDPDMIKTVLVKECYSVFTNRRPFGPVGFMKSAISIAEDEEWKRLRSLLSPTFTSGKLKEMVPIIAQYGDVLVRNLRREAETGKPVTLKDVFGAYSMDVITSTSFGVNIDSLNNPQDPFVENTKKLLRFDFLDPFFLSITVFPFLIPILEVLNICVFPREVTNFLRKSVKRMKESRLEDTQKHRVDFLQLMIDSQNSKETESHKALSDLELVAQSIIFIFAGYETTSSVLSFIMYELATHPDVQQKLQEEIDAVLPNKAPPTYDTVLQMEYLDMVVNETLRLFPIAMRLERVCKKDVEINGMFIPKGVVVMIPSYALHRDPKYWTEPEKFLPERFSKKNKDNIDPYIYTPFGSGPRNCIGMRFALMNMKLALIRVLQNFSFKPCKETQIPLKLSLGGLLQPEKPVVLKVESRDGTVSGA

Regarding `C[C@H]([C@H](C(=O)Nc1cc(C[C@H](C)C(=O)O)ccc1Cl)c1ccc(Cl)cc1)C(F)(F)F`, the MEC in data set [1] was determined as 10 nM. Also, the Vd in data set [2] turned out to be 2.1 L/kg; in [7], 2 L/kg; in data set [12] it was 0.55 L/kg. The bioavailability came out at 78% in data set [3], 100% in data set [13] and 100% in data set [17]. The clearance was 0.833 mL/min/kg in [4], 6.33 mL/min/kg in data set [11] and 2.83 mL/min/kg in data set [16]. For the same compound, the half-life in data set [5] was 780 min; in [8] it was 498 min; in [9] it was 558 min. The figures for the Activity (in [6]; on Cytochrome P450 1A2 [14]) were 266 nM and “Not Active”, respectively. Besides, the EC50 in [10] was found to be 43 nM. Besides, in [15], the Efficacy worked out at 63%.

`C[C@H]([C@H](C(=O)Nc1cc(CC2(C(=O)O)CC2)ccc1Cl)c1ccc(Cl)cc1)C(F)(F)F`: the MEC in [1] was 0.3 nM. Moreover, the figures for the Vd in data set [2] and in data set [7] were 3 L/kg and 1.5 L/kg, respectively. Moreover, the bioavailability in [3] is 57%; in [13], 84%. The clearance is 4 mL/min/kg in data set [4], 25 mL/min/kg in data set [11] and 7.67 mL/min/kg in data set [16]. Moreover, the half-life in [5] was 258 min; in [9], 660 min. Further, in [15], the Efficacy was found to be 63%.

On to `O=C(O)CCc1cccc(NC(=O)[C@H](c2ccc(CN3N=C(c4ccccc4)OCC3=O)cc2)C2CCCC2)c1`, for which the MEC in [1] was 10 nM. The clearance in data set [4] is 14.3 mL/min/kg; in data set [11], 2.67 mL/min/kg; in data set [16], 64.2 mL/min/kg. The Activity entry at Cytochrome P450 3A4 and on Cytochrome P450 1A2 [18] was “Not Active” throughout.

Turning to `Cc1c(CCC(=O)O)cccc1NC(=O)[C@H](c1ccc(CN2N=C(c3ccccc3)OCC2=O)cc1)C1CCCC1`, the MEC in data set [1] was determined as 3 nM. In addition, the EC50 in [10] came to 27 nM. The Activity result at Cytochrome P450 3A4 and at Cytochrome P450 1A2 [18] was “Not Active” each time. The Efficacy in [15] was determined as 110%.

For the origin of these results see ChEMBL document CHEMBL4808182, “Discovery of the Soluble Guanylate Cyclase Activator Runcaciguat (BAY 1101042)” (J Med Chem, 2021).
